Reference: the RNAGym collection of RNA variant scans (doi:10.1126/science.aae0568)
Fewer inactive variants are shown than the library holds.

B1: tRNA (parent)
chain: GUUCCGUUGGCGUAAUGGUAACGCGUCUCCCUCCUAAGGAGAAGACUGCGGGUUCGAGUCCCGUACGGAACG

Variants of: B1
Assay: yeast fitness relative to wild type (ratio to wild type); higher = fitter; tRNA-Arg(CCU), competitive growth, 37 C, YPD
Outline: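 For this measurement, the tRNA-Arg(CCU) gene was varied by chemical synthesis at a 3% per-site mutation rate across 69 sites, and each variant was placed at the native genomic locus in Saccharomyces cerevisiae. The pooled strains went through a 24-hour competition in YPD at 37°C in six parallel replicates, with amplicons from start and end populations read by 100-nucleotide paired-end sequencing. Darwinian fitness relative to wild type followed from the change in each genotype's frequency. Genotypes needed ≥ 100 starting reads, and estimates < 0.5 were set to 0.5.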

| Variant | yeast fitness |
| --- | --- |
| GUUCCGUUGGCGUAAUGGUAACGCGUCUCCCUCCUAAGGAGGAGACUGCGGGUUCGAGUCCCGUAGCGAACG [A42G C66G G67C] | ≤ 0.5 |
| GUUCCGUUGGCGUAAUGGUAACGCGUCUCCCUCCUAAGGAGUAGUCUGCGGGUUCGAGUCCCGUACGGCACG [A42U A45U A69C] | 0.656 |
| GUUCCGUUGGCGUAAUGGUAACGCGUCUCCCUCCUAAGGAGGAGACUGCGGGUUCGAGUCACGUACAGAACG [A42G C61A G67A] | ≤ 0.5 |
| GUUCCGUUGGCGUAAUGGUAACGCGUCUCCCUCCUAAGGAGUAGCCUGCGGGUUUGAGUCCCGUACGGCACG [A42U A45C C55U A69C] | ≤ 0.5 |
| GUUCCGUUGGCGUAAUGGUAACGCGUCUCCCUCCUAAGGAGUAGCCUGCGGGUUCGAGUCCCGUACGGACCG [A42U A45C A70C] | 0.721 |
| GUUCCGUUGGCGUAAUGGUAACGCGUCUCCCUCCUAAGGAGGACGCUGCGGGUUCGAGUCCCGUACGGAACG [A42G G44C A45G] | 0.723 |
| GUUCCGUUGGCGUAAUGGUAACGCGUCUCCCUCCUAAGGAGGAGACUGCGGGUUCGAGGCCCGCAGGGAACG [A42G U59G U64C C66G] | ≤ 0.5 |
| GUUCCGUUGGCGUAAUGGUAACGCGUCUCCCUCCUAAGGAGGAGACGGCGGGUUCGAGUCCCGUACGGAACG [A42G U47G] | 0.771 |
| GUUCCGUUGGCGUAAUGGUAACGCGUCUCCCUCCUAAGGAGGAGACCGCGGGUUCGAGUCCCGUACGGAACG [A42G U47C] | 0.959 |
| GUUCCGUUGGCGUAAUGGUAACGCGUCUCCCUCCUAAGGAGGAGACUGCGAGUUCGCGCUCCGUACGGAACG [A42G G51A A57C U59C C60U] | ≤ 0.5 |
| GUUCCGUUGGCGUAAUGGUAACGCGUCUCCCUCCUAAGGAGGAGACUACGGGUUCGAGUCCCGUACGCAUCG [A42G G48A G68C A70U] | ≤ 0.5 |
| GUUCCGUUGGCGUAAUGGUAACGCGUCUCCCUCCUAAGGAGUAGACUGCGGGUUCGCGUCCCGUACGGCACG [A42U A57C A69C] | ≤ 0.5 |
| GUUCCGUUGGCGUAAUGGUAACGCGUCUCCCUCCUAAGGAGUAGUCUGGGGGUUCGAGUCCCGUACGGAACG [A42U A45U C49G] | 0.526 |
| GUUCCGUUGGCGUAAUGGUAACGCGUCUCCCUCCUAAGGAGGAGACUGCGGGUUCGAGUCCCGUACGGUACG [A42G A69U] | 0.959 |
| GUUCCGUUGGCGUAAUGGUAACGCGUCUCCCUCCUAAGGAGGACACUGCGGGUUCGCGUCCCGUACGGAACG [A42G G44C A57C] | ≤ 0.5 |
| GUUCCGUUGGCGUAAUGGUAACGCGUCUCCCUCCUAAGGAGGAGACUGUGGGUUCGAGUCCCGUACGGAUCG [A42G C49U A70U] | 0.711 |
| GUUCCGUUGGCGUAAUGGUAACGCGUCUCCCUCCUAAGGAGGAGACUCCGGGUUCGAGUCCCGUACGGAACG [A42G G48C] | 0.741 |
| GUUCCGUUGGCGUAAUGGUAACGCGUCUCCCUCCUAAGGAGUAGUUUGCGGGUUCGAGUCCCGUAAGGAACG [A42U A45U C46U C66A] | ≤ 0.5 |
| GUUCCGUUGGCGUAAUGGUAACGCGUCUCCCUCCUAAGGAGGAGACAGCGGGUUUGCGUCCCGUACGGAACG [A42G U47A C55U A57C] | 0.631 |

| Variant | yeast fitness |
| --- | --- |
| GUUCCGUUGGCGUAAUGGUAACGCGUCUCCCUCCUAAGGAGGAGACUGCGGCUUCGAGUCCCGUACGGAACG [A42G G52C] | 0.574 |
| GUUCCGUUGGCGUAAUGGUAACGCGUCUCCCUCCUAAGGAGGAGACUGCGGAUUCGAGUCCCGUACGGAACG [A42G G52A] | 0.648 |
| GUUCCGUUGGCGUAAUGGUAACGCGUCUCCCUCCUAAGGAGUGGACUCCGGGAUCGAGUCCCGUACGGAACG [A42U A43G G48C U53A] | 0.566 |
| GUUCCGUUGGCGUAAUGGUAACGCGUCUCCCUCCUAAGGAGGAGACUGCGUGUUCGUGUCCCGUACAGAACG [A42G G51U A57U G67A] | ≤ 0.5 |
| GUUCCGUUGGCGUAAUGGUAACGCGUCUCCCUCCUAAGGAGGAGACUGCGGGUUCGAGUCCCGUACCGACCG [A42G G67C A70C] | ≤ 0.5 |
| GUUCCGUUGGCGUAAUGGUAACGCGUCUCCCUCCUAAGGAGGAGACUGCGGGUUCGAGUCCUGUACGAAACG [A42G C62U G68A] | 0.79 |
| GUUCCGUUGGCGUAAUGGUAACGCGUCUCCCUCCUAAGGAGUUGACUGCGGGUUCGAGUCCCGUACGGAACG [A42U A43U] | 1.01 |
| GUUCCGUUGGCGUAAUGGUAACGCGUCUCCCUCCUAAGGAGGAGACUGCGGGUUCCAGUCCCGUACGGAACG [A42G G56C] | 0.595 |
| GUUCCGUUGGCGUAAUGGUAACGCGUCUCCCUCCUAAGGAGGAGACUGCGGGUUCGAGUCCCGUAUGGAACG [A42G C66U] | 0.814 |
| GUUCCGUUGGCGUAAUGGUAACGCGUCUCCCUCCUAAGGAGGAGACUGCGGGUUCGAGUCCCGUAGGGAACG [A42G C66G] | 0.808 |
| GUUCCGUUGGCGUAAUGGUAACGCGUCUCCCUCCUAAGGAGGACACUGCGGGUUCGAGUCCCGUCCGGAACG [A42G G44C A65C] | 0.563 |
| GUUCCGUUGGCGUAAUGGUAACGCGUCUCCCUCCUAAGGAGGAGACUACGGGUUCGAGUCGCGUACGGAACG [A42G G48A C61G] | ≤ 0.5 |
| GUUCCGUUGGCGUAAUGGUAACGCGUCUCCCUCCUAAGGAGUGGACUGCGGGUUCGAGUCACGUACGGAACG [A42U A43G C61A] | 0.723 |
| GUUCCGUUGGCGUAAUGGUAACGCGUCUCCCUCCUAAGGAGGAGACUGCGGGUUCGAGUCCCGUACGGACCG [A42G A70C] | 0.853 |
| GUUCCGUUGGCGUAAUGGUAACGCGUCUCCCUCCUAAGGAGGAGACUGCGGGUUCGAGUCCCGUACGGAGCG [A42G A70G] | 0.693 |
| GUUCCGUUGGCGUAAUGGUAACGCGUCUCCCUCCUAAGGAGUAGACUGCGGGUUCGCGUCUCGUUCGGAACG [A42U A57C C61U A65U] | 0.58 |
| GUUCCGUUGGCGUAAUGGUAACGCGUCUCCCUCCUAAGGAGGAGACAGCGGGUUCGAGUCCCGUAUGGAACG [A42G U47A C66U] | 0.567 |
| GUUCCGUUGGCGUAAUGGUAACGCGUCUCCCUCCUAAGGAGGAGACUGCGGGUCCGAGUCCCGUUCGGAACG [A42G U54C A65U] | ≤ 0.5 |
